The test system of one experiment is PC-3. Kind of experiment: Cytotoxicity against human PC-3 cells assessed as reduction in cell viability incubated for 72 hrs by MTT assay. Conditions: PC-3, 72 h. It is filed as functional, cell-based. In outline:
(§1)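 Cancer lines (MDA-MB-231, HT-1080, PC-3) were grown in DMEM with 10% FBS and penicillin/streptomycin at 37 °C in 5% CO₂. About 5000 cells/well adhered overnight, then serial compound dilutions were added for 72 h, with matching DMSO dilutions (0.5–0.0008% v/v) as controls. MTT (1 mg/ml final, serum-free phenol-red-free DMEM) ran 4 h, was solubilised in 2-propanol, and OD read at 550 nm (ref 690). IC50 is the concentration halving OD versus untreated, mean of three independent experiments.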
On the technique in general: Tetrazolium dyes change colour on reduction, which living cells bring about.

The test system of experiment [1] is HT-1080. Kind of experiment: Induction of cell cycle arrest in human HT1080 cells assessed as accumulation at S phase at 2 uM incubated for 24 hrs by RNase/PI staining based flow cytometric analysis (reference value: 19.59 %). Type of experiment: functional. (Flow cytometry measures light scatter and fluorescence of single cells or particles in a stream.)
The test system of experiment [2] is HT-1080. Kind of experiment: Induction of cell cycle arrest in human HT1080 cells assessed as accumulation at G0/G1 phase at 2 uM incubated for 24 hrs by RNase/PI staining based flow cytometric analysis (reference value: 32.86 %). It is filed as functional.
Experiment [3] relates to HT-1080. Kind of experiment: Induction of cell cycle arrest in human HT1080 cells assessed as accumulation at G2/M phase at 2 uM incubated for 24 hrs by RNase/PI staining based flow cytometric analysis (reference value: 47.55 %). Type of experiment: functional.
For a further experiment, the system named is AG1523. Kind of experiment: Cytotoxicity against human AG01523 cells assessed as reduction in cell viability incubated for 72 hrs by MTT assay. Type of experiment: cell-based. Conditions: AG1523, 72 h.
For experiment [4], the target named is MAP kinase p38 (Homo sapiens) (UniProt O15264+Q15759+Q16539+P53778). Kind of experiment: Induction of p38 MAPK phosphorylation in human HT-1080 cells at 20 uM after 15 mins by Western blotting analysis. (In general: A western blot detects proteins with antibodies after separation by electrophoresis.)
The test system of another experiment is MDA-MB-231. Kind of experiment: Cytotoxicity against human MDA-MB-231 cells assessed as reduction in cell viability incubated for 72 hrs by MTT assay. Type of experiment: functional, cell-based. Conditions: MDA-MB-231, 72 h. The procedure, abridged:
as §1

For experiment [5], the system named is HT-1080. Kind of experiment: Inhibition of ERK phosphorylation in human HT-1080 cells at 20 uM after 15 mins by Western blotting analysis.
The test system of experiment [6] is HT-1080. Kind of experiment: Induction of apoptosis in human HT-1080 cells assessed as increase in PARP cleavage at 2 uM after 24 hrs by Western blotting analysis.
The test system of experiment [7] is HT-1080. Kind of experiment: Induction of cell cycle arrest in human HT1080 cells assessed as accumulation at sub-diploid phase at 2 uM incubated for 24 hrs by RNase/PI staining based flow cytometric analysis (reference value: 5.36 %). It is filed as functional.
Experiment [8] deals with RAC-alpha serine/threonine-protein kinase (Homo sapiens) (UniProt P31749). Kind of experiment: Inhibition of AKT phosphorylation at Ser473 residue in human HT-1080 cells at 20 uM after 15 mins by Western blotting analysis. The conditions noted are these: time 15.0 mins.
Chain of RAC-alpha serine/threonine-protein kinase (Homo sapiens) (P31749 whole entry): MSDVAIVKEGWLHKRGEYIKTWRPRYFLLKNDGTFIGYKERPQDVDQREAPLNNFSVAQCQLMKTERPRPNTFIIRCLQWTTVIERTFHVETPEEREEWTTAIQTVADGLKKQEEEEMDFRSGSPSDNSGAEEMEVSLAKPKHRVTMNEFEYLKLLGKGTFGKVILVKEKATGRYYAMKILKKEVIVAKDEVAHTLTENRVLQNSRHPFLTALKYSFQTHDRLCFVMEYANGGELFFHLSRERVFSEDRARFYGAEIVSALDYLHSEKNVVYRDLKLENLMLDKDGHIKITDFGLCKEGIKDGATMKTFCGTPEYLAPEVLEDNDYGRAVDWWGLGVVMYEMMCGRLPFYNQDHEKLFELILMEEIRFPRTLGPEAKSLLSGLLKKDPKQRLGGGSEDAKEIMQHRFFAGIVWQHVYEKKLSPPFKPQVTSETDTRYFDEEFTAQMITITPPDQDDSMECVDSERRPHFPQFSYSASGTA
The subject of experiment [9] is HT-1080. Kind of experiment: Cytotoxicity against human HT-1080 cells assessed as reduction in cell viability incubated for 72 hrs by MTT assay. Type of experiment: functional, cell-based. Conditions: HT-1080, 72 h. In outline:
as §1

Molecules are shown by their SMILES. Active and inactive are the calls of the source. The rule behind the calls is not given here.

Turning to `CN1CCN(c2ccc(NC(=N)c3cc4c(-c5ccccc5)n[nH]c4c(NC4CCCCC4)n3)cc2)CC1`, the IC50 (in general, the point on the concentration scale where inhibition reaches its midpoint) with PC-3 stood at 4630 nM; in the experiment with AG1523, 12300 nM; with MDA-MB-231, 1500 nM; with HT-1080 [9], 650 nM. In addition, the Activity is 14.37% with HT-1080 [1] and 41.85% with HT-1080 [3]. Further, the “Percentage of cells in G0/G1 phase” value in the experiment with HT-1080 [2] turned out to be 43.78%. In addition, the result (in experiment [4]; in the experiment on HT-1080 [6]) was Active. For the same compound, the inhibition (commonly the percentage by which the read-out fell short of the control) in the experiment with HT-1080 [5] was “Active”. In addition, the “Percent of cells in sub-diploid (sub-G1) phase” value (“Percent of cells in sub-diploid” for short) with HT-1080 [7] is reported as 13.49%. The compound also displayed an inhibition in experiment [8] of 100%.

Take `N=C(Nc1ccccc1)c1cc2c(-c3ccccc3)n[nH]c2c(NC2CCCCC2)n1`: the IC50 amounted to 1730 nM in the experiment with PC-3, 4190 nM in the experiment on AG1523, 1710 nM in the experiment on MDA-MB-231 and 850 nM in the experiment with HT-1080 [9]. Further, the Activity is given as 16.48% in the experiment on HT-1080 [1] and 43.29% with HT-1080 [3]. Also, the “Percentage of cells in G0/G1 phase” value in the experiment with HT-1080 [2] was determined as 40.23%. The outcome (in [4]; in the experiment with HT-1080 [6]) was Active. In the experiment with HT-1080 [7], the “Percent of cells in sub-diploid” value is given as 8.27%.

In the case of `COc1ccc(Cn2nc(-c3ccccc3)c3cc(C(=N)Nc4ccc(N5CCN(C)CC5)cc4)nc(Nc4cc(OC)c(OC)c(OC)c4)c32)cc1`, the half-inhibitory concentration (IC50) in the experiment on PC-3 came out at 1240 nM; with AG1523, 1810 nM; in the experiment on MDA-MB-231 it was 890 nM; in the experiment on HT-1080 [9], 1200 nM. Also, the Activity in the experiment on HT-1080 [1] amounted to 64.04%; in the experiment on HT-1080 [3], 9.29%. Moreover, in the experiment with HT-1080 [2], the “Percentage of cells in G0/G1 phase” value came to 26.67%. In addition, the outcome (in experiment [4]; in the experiment on HT-1080 [6]) was Active. Also, the inhibition entry (with HT-1080 [5]; in experiment [8]) was “Active” each time. Moreover, the “Percent of cells in sub-diploid” value in the experiment with HT-1080 [7] is on record as 27.79%.

For the compound `COc1ccc(Cn2nc(-c3ccccc3)c3cc(C(=N)Nc4ccc(N5CCN(C)CC5)cc4)nc(N4CCOCC4)c32)cc1`, the IC50 in the experiment with PC-3 worked out at 4580 nM; in the experiment on AG1523 it was 2190 nM; with MDA-MB-231, 1130 nM; in the experiment on HT-1080 [9] it was 700 nM. The values for the Activity in the experiment with HT-1080 [1] and in the experiment on HT-1080 [3] were 34.21% and 31.48%, respectively. In the experiment with HT-1080 [2], the “Percentage of cells in G0/G1 phase” value stood at 34.31%. Also, the inhibition entry in the experiment with HT-1080 [5] is “Active”. The outcome in the experiment with HT-1080 [6] was Active. The “Percent of cells in sub-diploid” value with HT-1080 [7] turned out to be 21.09%. Further, the inhibition in [8] was determined as 100%.

(Values after ChEMBL document CHEMBL4819061, “New bioactive 5-arylcarboximidamidopyrazolo[3,4-c]pyridines: Synthesis, cytotoxic activity, mechanistic investigation and structure-activity relationships” (Eur J Med Chem, 2021).)
